This excerpt belongs to a sample that is enriched for hits.
H9c2 protect = protects H9c2 cardiomyocytes from peroxide injury | AID 588492 | 0.63% of 360,000 active | protection from H2O2 cell death, % at 20 µM | H2O2 injury protection, ATPLite, 2 h;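 active = compounds giving at least 50% protection of heart cells from peroxide-induced death in the single-dose screen, raw or plate-pattern-corrected value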;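 note: 0% = DMSO wells with peroxide and 100% = DMSO wells without peroxide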
iPSC survival up = enhancers of human iPSC single-cell survival; survival enhancement, % at 20 µM; hiPSC single-cell survival, ATPlite luminescence; 100% = ROCK inhibitor wells, 0% = DMSO; AID 602274; 0.044% of 360,000 active; in the data active = survival enhancement above about 18%;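 note: cells exposed to compounds for 16 hours before the ATP read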
XBP1 UPR activ = activators of adaptive arm of unfolded protein response (XBP1) | CHO-XBP1 luciferase reporter, IRE1-XBP1 UPR activation, luminescence; percent of tunicamycin response, DMSO as zero | activation, % at 20 µM | 0.33% of 330,000 active;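 active = versus positive control, 20 µM dose yields 30% or more activation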;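 note: 100% = tunicamycin at 10 µg/mL and 0% = DMSO only wells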
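Material: IRE1-XBP1 luciferase reporter CHO line / Quantity: one thousand reporter cells per well / Buffer or medium: F12 with 10% serum / Compound: 20 µM single concentration, DMSO 1% / Times: 6 h treatment, 37 °C / Detection: Steady-Glo luciferase glow luminescence, 10 min after reagent addition / Benchmarks: tunicamycin high, DMSO low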
UPR CHOP act = apoptotic UPR (CHOP) activation. activation, % at 10 µM. CHO-CHOP luciferase reporter, luminescence; percent of tunicamycin response over DMSO baseline. 0.34% of 330,000 active. AID 449763;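 active = at 10 µM dose, activation of 40% or more, normalized to positive control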;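 note: 100% = tunicamycin at 10 µg/mL and 0% = DMSO alone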
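Dosing – one dose, 10 µM in 0.5% DMSO · System – CHO-CHOP cells, stable luciferase reporter of PERK-eIF2a-CHOP signalling · Input – 500 cells/well · Control set – tunicamycin 10 µg/mL final as positive, DMSO-only wells as negative · Timing – 6 h compound treatment, 37 °C · Measure – % activation vs tunicamycin · Technique – luminescence read with Steady-Glo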
CHOP inhibitor = CHOP inhibition in unfolded protein response; 3.8% of 220,000 active; inhibition, % at 10 µM; CHO-K1 CHOP-promoter luciferase, tunicamycin-induced, 15-18 h;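 active = compounds that reduced the stress-induced luciferase reporter signal by more than about 70% of percent inhibition, limit read from the data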;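 note: 0% = tunicamycin plus vehicle and 100% = wells without tunicamycin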
An asterisk follows results filed as active; / = not tested or not shown; ! = a repeat was not active.

SMILES | H9c2 protect | iPSC survival up | XBP1 UPR activ | UPR CHOP act | CHOP inhibitor
CCOc1ccc(NC(=O)c2cn(-c3ccc(OCC)cc3)c(=O)c3cc(OC)c(OC)cc23)cc1 | 8.4 | -1.4 | -0.6 | -0.7 | 25.3
Cc1cc(C)c(OCC(=O)Nc2nc(-c3ccccn3)cs2)c(C)c1 | 63.1* | 1.1 | 4.1 | -0.1 | 26.2
CC(C)(C)c1cc(C(=O)N/N=C/c2ccc(F)cc2)n(-c2ccccc2)n1 | -1.7 | -1.0 | 1.5 | 0.4 | 41.7
O=C(N/N=C/c1c(O)n(-c2ccccc2Cl)c(=O)c2ccccc12)C1COc2ccccc2O1 (stereo not given) | 68.3* | 0.2 | 0.4 | 3.0 | 37.4
Cc1ccc(C(=O)N2CCN(c3ccc(NC(=O)c4ccc(Br)o4)cc3)CC2)cc1 | -9.4 | -1.3 | 0.9 | -0.7 | 71.7*
Cc1cc(C)c(Cn2cnc(-c3ccc([N+](=O)[O-])cc3)c2)c(C)c1 | 5.2 | -1.5 | -6.1 | -0.7 | 76.3*
CCOC(=O)Cc1csc(NC(=O)Cc2ccc(Cl)cc2)n1 | -5.1 | -0.4 | 2.2 | 0.0 | 6.3
O=C(N/N=C\C=C\c1ccco1)c1cc(-c2ccc3ccccc3c2)n[nH]1 | 9.2 | -0.2 | 4.9 | 5.4 | 80.5*
Cc1ccc(S(=O)(=O)NC(=O)C2(C)CCN2C(=O)Cc2ccc(C(C)(C)C)cc2)cc1 (stereo not given) | 6.7 | 2.3 | / | / | /
CCOC(=O)c1c(CSc2ccc(C)cc2)oc2ccc(O)cc12 | -15.5 | -2.1 | 4.2 | 0.6 | 106.6*
CC/C(=N\NC(=O)C1CC1)c1cccc(Cl)c1 | -10.8 | -1.4 | -1.8 | -0.2 | 19.4
CCC(=NNC(=O)c1ccc2c(c1)nc(C)n2CC)c1cc(F)ccc1O | 52.2* | 1.7 | 3.1 | -1.0 | /
CC1(C)CC(=O)C(/C=N/c2ncccc2C(=O)O)=C(O)C1 | 2.8 | 0.9 | 0.5 | -1.9 | 77.7*
O=C(COC(=O)c1c(F)cccc1F)NC(=O)NCc1ccccc1 | 3.9 | -1.4 | / | / | /
CCOc1cc(CNCCc2ccc(S(N)(=O)=O)cc2)ccc1OCc1ccc(Cl)cc1 | -33.4 | -1.6 | 16.1 | 11.8 | 89.5*
CC(C)c1nc2sc3c(NCc4ccccc4)ncnc3c2c2c1COC(C)(C)C2 | -12.8 | 1.7 | 7.3 | -2.5 | 64.8
Cc1ccc(NC2CCCN(C(=O)C3CCCC3)C2)cc1C (stereo not given) | 2.1 | -0.5 | -6.8 | 0.9 | /
COc1ccc(C2/C=C\CN(C(=O)Nc3ccc(C(F)(F)F)cc3)CC(=O)N2Cc2ccc(F)cc2)cc1 (stereo not given) | -17.5 | 1.2 | -4.5 | 5.0 | 75.3*
COc1cc(OC)cc(-c2cc3nc(C)c(CCC(=O)NC(C)CCc4ccco4)c(C)n3n2)c1 (stereo not given) | 16.0 | -0.6 | -2.1 | -2.4 | /
N#C/C(C(=O)N1CCOCC1)=c1/s/c(=C\c2ccccn2)c(=O)n1-c1ccccc1 | 9.9 | 1.6 | -0.8 | 2.3 | -10.1
COc1ccc2nc(/C(C#N)=C\c3ccc(C(=O)O)cc3)[nH]c2c1 | 12.5 | 0.2 | -1.9 | 0.5 | 6.8
Cc1nc(-c2cccnc2)sc1C(=O)Nc1ccc(C(F)(F)F)cc1 | -0.6 | 5.4 | 0.6 | -1.8 | 44.0
Cc1ccc(NS(=O)(=O)c2cc3c4c(cccc4c2)C(=O)NC3=O)cc1 | 20.9 | -1.3 | -1.0 | -0.8 | 19.8
O=C(Nc1cccc(F)c1)c1c(F)c(F)c(F)c(F)c1F | -3.3 | -0.5 | -2.1 | -2.9 | 78.9*
Cc1c(C2Nc3ccccc3C(=O)N2O)cnn1C (stereo not given) | 52.3* | 3.5 | -0.2 | 1.7 | -7.2
SMILES | H9c2 protect | iPSC survival up | XBP1 UPR activ | UPR CHOP act | CHOP inhibitor
COc1cccc(/C=N/Nc2nc(Nc3ccc([N+](=O)[O-])cc3)nc(N3CCCC3)n2)c1O | 20.5 | -0.3 | 7.9 | 7.2 | 89.3*
COC(=O)N1C(=O)[C@](c2ccccc2)(C2CCCCC2)N1C(=O)OC | 56.2* | -0.7 | -3.9 | -0.9 | /
COCCNc1nc(Oc2cccc3ccccc23)c2sccc2n1 | -4.9 | 0.5 | / | / | /
Cc1ccsc1CN(C)CC(=O)N(C)CC(=O)Nc1c(Cl)cccc1Cl | 0.7 | -1.3 | / | / | /
COc1ccc(/C(C)=N/NC(=O)c2cc(-c3cccnc3)nc3ccccc23)cc1 | -1.3 | -0.9 | 0.0 | -0.2 | 5.1
COc1ccc(-c2c(C)nn3c(N4CCN(Cc5ccccc5)CC4)cc(C)nc23)cc1OC | 35.7 | -0.3 | -1.8 | -0.1 | 28.9
COc1ccc(C2=NNC(c3cc(Cl)cc4c3OCOC4)C2)c(O)c1 (stereo not given) | / | / | 0.7 | -1.1 | 2.5
COc1ccc(S(=O)(=O)NCc2cccnc2)cc1NC(=O)c1ccccc1C | 2.6 | -2.2 | / | / | /
O=C(Cc1nnc(NC(=O)c2cccc([N+](=O)[O-])c2)s1)NCc1ccccc1 | -3.1 | 0.2 | -3.3 | -0.6 | /
CC(C)c1ccc(CNC(=O)C(=O)Nc2nccs2)cc1 | 4.4 | 0.4 | -1.0 | -0.8 | 2.6
CCCc1cc(-n2ccnc2C)n2c(nc3ccccc32)c1C#N | -2.3 | 1.1 | 0.5 | -2.8 | /
Cc1ccccc1OCC(O)CN(Cc1ccccc1O)C1CCCCC1 (stereo not given) | -22.8 | -0.4 | -3.8 | 0.7 | 87.8*
CCSc1nnc(NC(=O)CSc2nc(CC)nc3c2c(=O)n(C)c(=O)n3C)s1 | -11.3 | 0.3 | -3.3 | -0.2 | 82.4*
COc1ccccc1OCC(=O)NCC1CCCN(C(=O)c2cccc(C)c2)C1 (stereo not given) | -0.2 | -0.7 | / | / | /
CC(=O)n1nc(-c2ccccc2)nc1NCc1ccc(F)cc1 | 4.7 | 4.3 | 3.6 | -0.1 | 73.8*
O=C(CC[C@H]1O[C@@H](n2ccc(=O)[nH]c2=O)[C@H](O)[C@@H]1O)N[C@@H](Cc1ccccc1)C(=O)NCC1CCCO1 (stereo not given in full) | 6.4 | 0.4 | / | / | /
Clc1ccccc1C(c1ccccc1)(c1ccccc1)n1ccnc1 | 10.4 | 4.6 | -4.6 | 12.2 | 88.2*!
CC(=O)c1cccc(NC(=O)c2cc(-c3ccncc3)nc3ccccc23)c1 | 17.5 | -0.1 | -1.4 | 1.2 | /
CC12CCC(c3nnc(SCc4ccc(Cl)cc4)nc31)C2(C)C (stereo not given) | 0.1 | -0.9 | -1.2 | -0.9 | 74.5*
Cc1ccc(C)c(NC(=O)CN(C)C(=O)[C@@H](NC(=O)c2ccc(C(C)(C)C)cc2)C(C)C)c1 | 12.2 | -0.8 | -4.4 | -1.0 | 83.2*
CN1CCc2c(cc(O)c(O)c2Cl)C(c2cccc(Cl)c2)C1 (stereo not given) | / | / | / | / | -14.7
Cc1cc(C)cc(C(O)c2ncc(-c3cccc(C(F)(F)F)c3)[nH]2)c1 (stereo not given) | -10.9 | 4.8 | / | / | /
Cc1ccc(N2C(=O)CC(Nc3ccccc3)C2=O)cc1 (stereo not given) | 4.9 | 2.5 | 1.8 | -2.4 | 1.1
CC(OC(=O)c1ccccc1CCc1ccccc1)C(N)=O (stereo not given) | -0.4 | 0.1 | 1.7 | -0.5 | /
CCCCN(CCCC)c1nc2ccccc2nc1NS(=O)(=O)c1ccc(NC(C)=O)cc1 | 5.8 | 6.3 | -2.4 | -1.3 | 87.6*
COc1ccc(NC(=O)c2cc([N+](=O)[O-])ccc2O)cc1 | -40.3 | -4.7 | -11.9 | -9.1 | 75.0*
Cc1nnsc1C(=O)N/N=C/c1ccc2ccccc2c1O | 14.4 | -0.8 | 1.8 | -0.9 | 74.9*

Screening data: PubChem, several laboratories
